Data on three molecules can be found in ChEMBL document CHEMBL4725448, “Substituted Azabicyclo[2.2.1]heptanes as Selective Orexin-1 Antagonists: Discovery of JNJ-54717793” (ACS Med Chem Lett, 2020).

Data set [1] is described as follows: Ex vivo receptor occupancy at OX1R in Sprague-Dawley rat brain tenia tecta using [3H]SB-674042 labelling at 10 mg/kg, po measured after 0.5 hrs by autoradiography. In kind it is functional. The essentials: (§1)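 Rats received a single oral dose, and OX1R occupancy was measured by ex vivo binding autoradiography in brain tenia tecta sections at 0.5, 2 and 6 h after dosing. Occupancy is expressed as percent. Brain and plasma drug levels (ng/mL) were also sampled at the 0.5 h time point.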

The target in the next data set is T1, PXR (NR1I2) (Homo sapiens, UniProt O75469).
T1 sequence (O75469 whole entry): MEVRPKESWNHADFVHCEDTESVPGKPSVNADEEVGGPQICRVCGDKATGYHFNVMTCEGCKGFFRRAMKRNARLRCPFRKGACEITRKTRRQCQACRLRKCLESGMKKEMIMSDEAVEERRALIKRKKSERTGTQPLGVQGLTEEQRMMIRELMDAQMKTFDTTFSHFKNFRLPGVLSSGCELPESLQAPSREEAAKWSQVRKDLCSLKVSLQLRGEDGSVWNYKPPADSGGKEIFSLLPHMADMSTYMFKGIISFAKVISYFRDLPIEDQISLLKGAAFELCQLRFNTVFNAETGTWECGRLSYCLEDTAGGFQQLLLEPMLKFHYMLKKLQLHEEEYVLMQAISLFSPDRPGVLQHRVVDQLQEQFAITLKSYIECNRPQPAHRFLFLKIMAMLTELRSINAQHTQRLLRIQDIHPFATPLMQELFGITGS
As to the kind of experiment: Induction of human PXR at 10 uM relative to control. In kind it is ADME. To be noted: read-out: Activity. The procedure, abridged:
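Human PXR activation as an indirect measure of CYP3A4 induction, at 10 μM, expressed as % of rifampicin control activation.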

A short description of data set [2]: Ex vivo receptor occupancy at OX1R in Sprague-Dawley rat brain tenia tecta using [3H]SB-674042 labelling at 10 mg/kg, po measured after 6 hrs by autoradiography. In kind it is functional. The essentials: as §1
A short description of data set [3]: Ex vivo receptor occupancy at OX1R in po dosed rat tenia tecta after 60 mins. It is filed as functional, organism-based. The conditions noted are these: 1 h.
Data set [4] can be described thus: Protein binding in human plasma assessed as free fraction. In kind it is ADME, cell-free.
Data set [5] can be described thus: Drug concentration in Sprague-Dawley rat plasma at 10 mg/kg, po after 0.5 hrs by LC-MS/MS analysis. It is filed as ADME, organism-based. The procedure, abridged: (§2)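 Brain and plasma levels (ng/mL) sampled 0.5 h after oral dosing at 10 or 30 mg/kg, alongside the ex vivo tenia tecta occupancy study.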
Data set [6] in a line: Stability in rat liver microsomes assessed as extraction ratio. It is filed as ADME, Microsome. To be noted: read-out: ERH. The procedure, abridged:
(§3)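 Metabolic stability in human or rat liver microsomes, expressed as extraction ratios.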
In general terms: Liver microsomes are vesicles of endoplasmic reticulum, rich in cytochrome P450 enzymes.

Data set [7] is described as follows: Permeability across basolateral to apical side in MDCK cells. It is filed as ADME, cell-based, Canis lupus familiaris. To be noted: dog.
Data set [8] in a line: Protein binding in rat plasma assessed as free fraction. It is filed as ADME, cell-free.
Data set [9] is described as follows: Protein binding in rat brain assessed as free fraction. It is filed as ADME, tissue-based.
A short description of data set [10]: Permeability across apical to basolateral side in MDCK cells. It is filed as ADME, cell-based, Canis lupus familiaris. The conditions noted are these: dog.
Another data set addresses T2, Orexin receptor type 2 (Homo sapiens, UniProt O43614).
T2 sequence (O43614 whole entry): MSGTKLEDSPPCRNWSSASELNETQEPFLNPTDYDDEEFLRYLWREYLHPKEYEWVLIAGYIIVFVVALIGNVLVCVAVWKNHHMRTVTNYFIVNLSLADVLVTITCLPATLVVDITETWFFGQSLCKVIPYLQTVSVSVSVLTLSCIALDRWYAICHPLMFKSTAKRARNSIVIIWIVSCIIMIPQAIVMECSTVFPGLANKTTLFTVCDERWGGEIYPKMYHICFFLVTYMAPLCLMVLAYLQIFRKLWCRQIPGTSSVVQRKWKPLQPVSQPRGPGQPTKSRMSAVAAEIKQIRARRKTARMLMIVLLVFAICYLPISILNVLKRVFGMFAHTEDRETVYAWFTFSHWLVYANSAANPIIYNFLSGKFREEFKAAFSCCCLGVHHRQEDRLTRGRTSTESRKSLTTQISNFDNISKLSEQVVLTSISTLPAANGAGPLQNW
In words: Binding affinity to human OX2R.

Data set [11] in a line: Stability in human liver microsomes assessed as extraction ratio. It is filed as ADME, Microsome. To be noted: read-out: ERH. The procedure, abridged:
as §3

A short description of data set [12]: Drug concentration in Sprague-Dawley rat brain at 10 mg/kg, po after 0.5 hrs by LC-MS/MS analysis. In kind it is ADME, organism-based. The conditions noted are these: read-out: Ct. The procedure, abridged:
as §2

A short description of data set [13]: Ex vivo receptor occupancy at OX1R in Sprague-Dawley rat brain tenia tecta using [3H]SB-674042 labelling at 10 mg/kg, po measured after 2 hrs by autoradiography. In kind it is functional. The procedure, abridged: as §1
Data set [14] has as its target T3, Orexin/Hypocretin receptor type 1 (Homo sapiens, UniProt O43613).
T3 sequence (O43613 whole entry): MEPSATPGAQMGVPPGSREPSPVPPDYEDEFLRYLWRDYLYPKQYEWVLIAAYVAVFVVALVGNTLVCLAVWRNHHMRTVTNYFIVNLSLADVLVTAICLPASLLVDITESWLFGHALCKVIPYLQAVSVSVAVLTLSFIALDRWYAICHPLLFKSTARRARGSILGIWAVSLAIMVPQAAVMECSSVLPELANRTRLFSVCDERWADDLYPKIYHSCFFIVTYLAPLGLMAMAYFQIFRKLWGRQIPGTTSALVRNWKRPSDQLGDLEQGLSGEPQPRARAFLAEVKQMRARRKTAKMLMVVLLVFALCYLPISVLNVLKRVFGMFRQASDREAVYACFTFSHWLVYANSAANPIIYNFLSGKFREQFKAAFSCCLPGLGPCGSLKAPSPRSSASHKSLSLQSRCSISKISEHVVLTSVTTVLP
As to the kind of experiment: Binding affinity to human […].

A further data set is filed under the species Homo sapiens. As to the kind of experiment: Selectivity index, ratio of Ki for human OX2R to Ki for human OX1R.

In brackets after ≈: the same amount, converted by molar mass.

Usually EC50 stands for the concentration needed to bring the measured effect to its halfway point. As a reminder, the ED50 is the midpoint of the dose-response relation. A low value points to an effect at a small dose. A word on the fraction unbound: it is free concentration divided by total concentration. As a reminder, the Papp B→A is the apparent permeability from the basolateral to the apical side of a cell layer. The term Papp A→B denotes the apparent permeability from the apical to the basolateral side of a cell layer. Low values mean slow passage, high ones fast passage. By Ki is commonly meant a dissociation constant, usually derived from enzyme kinetics or from competition with a known ligand. High values mean lower affinity, low ones higher affinity. Turning to `O=C(c1cccc(F)c1-c1ncccn1)N1[C@@H]2CC[C@H]1[C@H](Nc1ncc(C(F)(F)F)cc1F)C2`, the Activity in data set [1] was found to be 81%; in data set [2], 46%; in data set [13], 70%. Besides, at PXR (NR1I2), the activity at 10 µM was 39%. The molecule also registered a half-maximal effective concentration (EC50) in [3] of 0.25 µg/mL (≈ 0.526 µM). The same molecule came in with a 50% effective dose (ED50) in data set [3] (po, time 60 min) of 4.8 mg/kg. The free fraction (fraction unbound) in data set [4] came to 0.056; in [8] it was 0.064; in data set [9], 0.027. Also, the results for the concentration at 0.5 h in [5] and in data set [12] were 837 ng/mL and 539 ng/mL, respectively. The hepatic extraction ratio in data set [6] is 0.8; in data set [11], 0.49. The same molecule yielded an apparent permeability from basolateral to apical (Papp B→A) in [7] of 71.3 ×10⁻⁶ cm/s. Also, the Papp A→B in [10] was found to be 7.7 ×10⁻⁶ cm/s. Besides, the Ki on Orexin receptor type 2 worked out at 1100 nM; in data set [14], 15 nM.
With `O=C(c1ccccc1-c1ncccn1)N1[C@@H]2CC[C@H]1[C@H](Nc1cnc(C(F)(F)F)cn1)C2`, the Activity is listed as 77% in data set [1], 48% in [2] and 83% in data set [13]. Moreover, the activity at 10 µM on PXR (NR1I2) came to 18%. Further, the figures for the free fraction (fraction unbound) in data set [4], in data set [8] and in data set [9] were 0.15, 0.214 and 0.067, respectively. Also, the concentration at 0.5 h in [5] amounted to 1480 ng/mL; in [12], 296 ng/mL. The hepatic extraction ratio was 0.38 in data set [6] and under 0.3 in data set [11]. The molecule also returned a Papp B→A in [7] of 68 ×10⁻⁶ cm/s. This molecule also gave a Papp A→B in data set [10] of 1.1 ×10⁻⁶ cm/s. The Ki stood at 520 nM on Orexin receptor type 2 and 19 nM in data set [14].
For `O=C(c1ccccc1-n1nccn1)N1C2CCC1C(Nc1ccc(Cl)cn1)C2` (racemic), the Ratio Ki in the data set listed under Homo sapiens is 20. The hepatic extraction ratio in data set [6] is over 0.92; in [11], 0.88. Also, the inhibition constant Ki at Orexin receptor type 2 amounted to 2130 nM; in data set [14], 96 nM.
